This is a sample that favours compounds with a hit; in the whole collection about 5.4% have one here.
PostGolgi ctrl: inhibits growth of the yeast control strain. efflux-deficient yeast background strain, growth absorbance A615, 16 h. inhibition, % at 10 µM. 5% of 98,000 active. AID 738
PLAP act: human PLAP activation; 1.2% of 96,000 active; purified PLAP enzyme, luminescent substrate read-out; stronger effect = higher value; activation fold at 20 µM; in the data active = activation fold above about 2
Ecoli tolC: E. coli tolC mutant growth inhibition; E. coli BW25113 tolC mutant growth, OD615; growth inhibition, % at 10 µM (by protocol); 2.2% of 65,000 active; AID 573;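 active = growth inhibition at or above a cutoff equal to the mean over every tested compound plus 3 SD, cut at about 60% in these data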;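 note: growth measured after 20 h incubation at 37 °C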
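Test system – E. coli BW25113 ΔtolC::kan, tolC deletion mutant strain · Detection – OD at 615 nm · Buffer or medium – LB with kanamycin 50 µg/mL · Times – 20 h compound exposure of bacteria at 37 °C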
PostGolgi yeast: growth inhibition of a yeast mutant, post-Golgi transport screen | post-Golgi transport phenotypic cell assay | inhibition, % at 10 µM | 0.9% of 98,000 active | AID 739;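 note: yeast cells grown in 1536-well plates; yeast grown about 18 h at 30C before absorbance read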
HePTP inhibitor: inhibitors of human HePTP phosphatase; recombinant HePTP phosphatase activity, OD absorbance; inhibition, % at 20 µM; 0.64% of 110,000 active; AID 521; in the data active = inhibition above about 50%;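 note: plate controls were vehicle for no effect and reference inhibitor for full effect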
Target sequence (P35236 whole entry, looked up): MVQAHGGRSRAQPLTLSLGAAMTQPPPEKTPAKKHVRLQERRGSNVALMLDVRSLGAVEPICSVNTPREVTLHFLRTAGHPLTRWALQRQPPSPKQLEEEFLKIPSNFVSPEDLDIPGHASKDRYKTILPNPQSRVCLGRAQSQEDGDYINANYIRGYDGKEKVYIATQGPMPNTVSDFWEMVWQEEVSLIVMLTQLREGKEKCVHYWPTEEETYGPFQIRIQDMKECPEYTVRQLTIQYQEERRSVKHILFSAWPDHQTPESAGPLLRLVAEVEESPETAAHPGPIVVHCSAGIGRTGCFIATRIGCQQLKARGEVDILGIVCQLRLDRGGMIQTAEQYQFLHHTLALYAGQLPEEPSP
Ecoli WT expand: blocks growth of wild type E. coli BW25113; OD600 absorbance; 0.15% of 98,000 active; AID 710; growth inhibition, % at 100 µM;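 active = growth inhibition above about 50% at one test dose, limit read from the data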;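 note: growth measured after 20 h incubation at 37 °C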
Starred values were filed as active, the others as inactive; x = not tested or not shown. Cut-off read from the data, not from the text of the source, unless noted: active = inhibition above about 30%; inactive = the rest.

SMILES	PostGolgi ctrl	PLAP act	Ecoli tolC	PostGolgi yeast	HePTP inhibitor	Ecoli WT expand
Cc1nn(-c2ccccc2)c(C)c1C(=O)Nc1nnc(-c2ccco2)o1	-4.1	1.5	65.1*	2.3	11.6	3.0
COc1cc(/C=N/n2cnnc2)ccc1OCC(=O)N1CCOCC1	x	x	12.2	x	3.5	x
CCN(Cc1ccccc1)S(=O)(=O)c1ccc(C(=O)Nc2nnc(-c3ccccc3OC)o2)cc1	3.6	1.7	97.8*	11.3	11.6	-3.0
CC(=O)NC(=S)Nc1ccc(NC(=O)COc2ccc(Cl)cc2Cl)cc1	5.5	1.1	x	-2.7	x	-13.0
c1ccc(-c2nc(NCc3cccnc3)c3oc4ccccc4c3n2)cc1	55.0*	1.6	13.4	16.8	0.8	-10.0
C/C(=N\NC(=O)c1ccccc1Cl)c1ccc(O)cc1	x	x	x	x	4.1	x
O=C(Nc1ccccc1N1CCOCC1)c1ccccc1NS(=O)(=O)c1ccc(F)cc1	34.0*	1.2	x	1.8	x	-1.0
CCn1c(CSc2nc3ccccc3[nH]2)n[nH]c1=S	3.0	2.2*	-8.5	2.0	6.4	8.0
COc1ccc(C(=O)Nc2nnc(Cc3cccs3)s2)cc1OC	6.3	1	11.9	-5.7	12.9	-8.0
Cc1cccc(OCC(O)CN2C(=O)NC(C)(C)C2=O)c1 (stereo not drawn)	x	x	x	x	103.6*	x
Cc1occc1C(=O)N/N=C/c1ccccc1	x	x	x	x	-18.2	x
CCOc1ccc2nc(SCc3c[nH]c4cc([N+](=O)[O-])ccc34)sc2c1	x	x	x	x	10.3	x
Cn1c(C(=O)NCCCN2CCN(c3ccccc3F)CC2)cc2c(=O)n(C)c3ccccc3c21	3.1	2.3*	31.9	-4.4	12.2	-2.0
C#CCn1cc(/C=C2\C(=O)NC(=O)N(c3ccc(C)cc3)C2=O)c2ccccc21	x	x	x	x	85.4*	x
c1ccc2c(c1)ncn2-c1ccc(-c2ccnc(-c3ccncc3)n2)cc1	72.0*	0.9	x	98.4*	x	-3.0
CC1(C)NC(=O)N(CC(O)COc2cccc(F)c2)C1=O (stereo not drawn)	x	1	-6.7	0.0	0.1	5.0
CC(C)COc1ccc(-c2nnc(-c3ccco3)o2)cc1	13.5	1.2	60.8*	0.8	4.8	-17.0
CC(=O)Oc1ccc2ccccc2c1C(NC(=O)C(C)C)c1cccc([N+](=O)[O-])c1 (stereo not drawn)	16.4	1.8	x	22.4	x	-5.0
CCc1n[nH]c2c1/C(=N\O)CC(C)(C)C2	2.0	1.1	-2.5	98.2*	6.1	5.0
COc1ccc(S(=O)(=O)Nc2ccccc2OC)cc1	x	x	x	x	9.1	x
CCCCN(CC)C(=O)Cc1c(C(=O)O)[nH]c2ccc(Cl)cc12	32.2*	1.1	40.4	3.4	9.1	-9.0
CCCCCn1c(CN2CCN(c3cccc(Cl)c3)CC2)nc2c1c(=O)n(C)c(=O)n2C	x	1.4	62.4*	x	-12.7	x
COC(=O)C1=C(C)N=C2SC(C)C(=O)N2C1c1ccc(C(=O)OC)cc1 (stereo not drawn)	35.8*	1.3	3.8	-1.9	7.0	14.0
Cc1ccc(-n2ncnc2-c2cccc(Br)c2)cc1Cl	x	x	x	x	-4.1	x
CC1=NN(c2ccc(Cl)c(C(=O)O)c2)C(=O)/C1=C\c1ccco1	x	x	x	x	73.1*	x
SMILES	PostGolgi ctrl	PLAP act	Ecoli tolC	PostGolgi yeast	HePTP inhibitor	Ecoli WT expand
CSc1nsc(SCC(=O)Nc2cccc(C(C)=O)c2)n1	0.8	0.9	-14.0	20.1	-7.3	0.0
Cc1cc(C)n(-c2nc(NCCCO)c3c4c(sc3n2)CCCC4)n1	35.3*	1.7	9.4	16.3	4.4	11.0
COc1ccc(CCCc2nnc(SCC(=O)Nc3ncc(C)s3)o2)cc1	42.7*	1	-9.0	0.5	0.9	-9.0
CN1CCN(NC(=O)CN2C(=O)/C(=C/c3c(Cl)cccc3Cl)SC2=S)CC1	-0.7	1.8	x	14.2	x	7.0
COc1ccccc1OCCOc1ccccc1/C=N/n1cnnc1	-2.1	1	-3.0	3.7	19.0	4.0
Cc1ccc(NC(=O)CN(C)Cc2nc3ccccc3c(=O)[nH]2)c(Br)c1	6.1	2.2*	x	-6.4	x	1.0
Cc1[nH]c2ccccc2c1CCNC(=O)c1ccc2c(c1[N+](=O)[O-])C(=O)c1ccccc1C2=O	26.7	1.1	x	0.8	x	-7.0
COc1ccc(C(=O)Nc2ccc(NC(=O)c3ccco3)c(OC)c2)cc1Cl	x	x	x	x	2.5	x
O=[N+]([O-])c1ccc(NCCCNS(=O)(=O)c2ccc(Cl)cc2)c(Cl)c1	72.1*	0.7	x	36.3*	-7.1	-3.0
O=C(NC1CCCCCCC1)C1CCN(c2nc3ccccc3o2)CC1	65.9*	1.7	6.1	4.7	8.9	2.0
Clc1ccc2[nH]c3c(NCCN4CCOCC4)ncnc3c2c1	30.4*	1	12.1	15.4	-2.5	14.0
COc1ccc(C(C)(C)C)cc1NC(=O)Nc1ccc2c(c1)OCO2	71.2*	x	65.0*	5.2	2.1	-4.0
COc1ccc(NC(=O)c2ccc(C)c([N+](=O)[O-])c2)cc1	x	x	x	x	12.0	x
Cc1cc(C)c[n+](CC(=O)c2cc3ccccc3oc2=O)c1	-1.5	1.2	x	-5.8	x	4.0
Cc1ccc(C)c(NCc2cccnc2)c1	x	x	x	x	8.7	x
CCOC(=O)c1cnc2c(C#N)c(C)nn2c1C	11.7	1.1	-18.7	-19.6	2.2	-3.0
CC(C)(C)n1nnnc1C(c1ccc(Cl)cc1)N1CCCc2ccccc21 (stereo not drawn)	19.0	1.2	x	-5.2	x	-16.0
CNc1ccc(C(O)(C(F)(F)F)C(F)(F)F)cc1C(O)(C(F)(F)F)C(F)(F)F	11.5	1	62.2*	-1.5	8.6	1.0
Cc1c(-c2nc(-c3cccnc3)no2)cccc1[N+](=O)[O-]	x	x	x	x	3.5	x
O=C(c1ccc(C#CC2(O)CCCCC2)cc1)N1CCN(C(c2ccccc2)c2ccccc2)CC1	4.7	1.7	x	11.7	x	-14.0
NC(=O)N=Nc1c(O)[nH]c2ccccc12	x	x	x	x	-5.7	x
CC1CC(C)CN(CC(C)(C)NS(=O)(=O)c2ccc(Cl)cc2)C1 (stereo not drawn)	23.1	x	x	60.2*	x	-1.0
Clc1ccc2oc(-c3cccnc3)nc2c1	3.0	0.8	x	5.4	x	7.0
COC(=O)CSc1nc(NC(C)C)nc(N2CCOCC2)n1	7.7	1.2	-1.7	-0.2	12.8	-1.0
CC(C)CCN1CC(O)=C(c2nc3ccccc3[nH]2)C1=N	24.0	1.4	x	28.7	x	-7.0
COc1ccc(C2=Nc3ccccc3NC(C)(c3ccc(OC)cc3OC)C2)c(OC)c1 (stereo not drawn)	x	x	x	x	5.9	x
CSc1nnc2n(CCc3ccccc3)c(=O)c3c4c(sc3n12)CCCC4	x	x	-12.3	x	2.6	x
CC12CCC(C(=O)Nc3ccc4c(c3)OCCO4)(OC1=O)C2(C)C (stereo not drawn)	0.0	0.9	-0.6	-4.4	5.1	-2.0
CCOc1ccc(C(O)C(CN2CCOCC2)c2ccccc2)cc1 (stereo not drawn)	37.3*	1.2	x	13.2	x	-1.0
CCN(CC)S(=O)(=O)c1cc(NC(=O)C(=O)c2c(-c3ccccc3)cc3ccccn23)ccc1C	12.9	1.5	x	-1.8	x	-16.0

Compound activity as filed in PubChem BioAssay.
